Source: ChEMBL document CHEMBL1148332, “Mitomycin dimers: polyfunctional cross-linkers of DNA” (2004)

Key:
Nucleic Acid [1] = assay: Apparent binding constant against calf thymus DNA was determined; type: nucleic-acid assay; settings: Bos taurus
Nucleic Acid [2] = assay: Concentration of compound required for cross linking 50% of tyrT DNA, Na2S2O4; type: functional
Summary of the method: (§1)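 The 5'-³²P-labeled 162-bp tyrT DNA fragment (10 ng) was mixed with drug at various concentrations in Tris/EDTA buffer and deaerated with nitrogen. Dithionite was added from a 50 mM stock, and the mix was kept on ice in the dark for 1 h. After ethanol precipitation it was denatured at 94 °C for 4 min and run on an 8% denaturing polyacrylamide gel; cross-linked species were quantified by phosphor screen.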

Nucleic Acid [3] = assay: Concentration of compound required for cross linking 50% of T-7 DNA, Na2S2O4; type: functional
Summary of the method: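 T-7 coliphage DNA (100 μM) with drug at 0.5–15 μM in 0.015 M Tris·HCl, pH 7.4, was deaerated and given a 10-fold molar excess of Na₂S₂O₄ for 60 min under argon. Hoechst 33258 (100 nM) fluorescence (ex 355/em 460 nm) was read before and after heating at 95 °C and chilling. Cross-linked fraction was taken relative to a drug-free control; ICL50 is the concentration giving 50% cross-linked DNA.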

Tumor Cell line = assay: In vitro anticancer activity against cultured 60 human tumor cell lines; type: functional
Summary of the method: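 NCI screen panel of about 60 human tumor cell lines from nine tissue types. GI50 is the concentration causing 50% growth inhibition, reported as the mean-graph midpoint (mean of the individual cell-line GI50 values).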

Nucleic Acid [4] = assay: Compound was tested on efficacy of Cross-Linking of tyrT DNA, acid at a concentration 400 uM; type: functional
Summary of the method: (§2)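 The labeled 162-bp tyrT DNA fragment was incubated with drug in citrate phosphate, pH 4.0, aerobically for 2 h. It was ethanol-precipitated, denatured at 94 °C for 4 min, and resolved on an 8% denaturing polyacrylamide gel at about 55 °C; cross-linked bands were detected by phosphor screen.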

Nucleic Acid [5] = assay: Compound was tested on efficacy of Cross-Linking of pBR322 DNA, Na2S2O4; type: functional
Summary of the method: (§3)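 pBR322 DNA linearized with EcoRI and 3'-end labeled with α-³²P-dATP by Klenow. About 100 ng was mixed with drug at various concentrations in 10 mM sodium phosphate/1 mM EDTA, pH 7.5, argon-deaerated, then reduced with dithionite for 45 min at room temperature. It was then denatured in 30% DMSO strand-separation buffer at 90 °C for 5 min, run on 1% agarose, and the cross-linked fraction quantified by phosphorimaging.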

Nucleic Acid [6] = assay: Concentration of compound required for cross linking 50% of T-7 DNA, Acid; type: functional
Summary of the method: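 T-7 coliphage DNA was incubated with drug at 5–200 μM in citrate phosphate, 10 mM Na⁺, pH 4.0, aerobically for 4 h. The cross-linked fraction came from Hoechst 33258 fluorescence (ex 355/em 460 nm) read before and after a 95 °C heat and ice chill, relative to a drug-free control; ICL50 is the drug concentration giving 50% cross-linking.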

Nucleic Acid [7] = assay: Concentration of compound required for cross linking 5% of tyrT DNA, Na2S2O4; type: functional; summary of the method: as §1
Nucleic Acid [8] = assay: Compound was tested on efficacy of Cross-Linking of pBR322 DNA, acid at 40 uM; type: functional
Summary of the method: (§4)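 The 3'-³²P-labeled, EcoRI-linearized pBR322 DNA was incubated with drug in 10 mM sodium phosphate, pH 4, aerobically for 2 h with no reductant. It was heat-denatured in DMSO strand-separation buffer and separated on 1% agarose, and percent cross-linked DNA was quantified by phosphorimaging.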

Nucleic Acid [9] = assay: Compound was tested on efficacy of Cross-Linking of tyrT DNA, acid at >400 uM; type: functional; summary of the method: as §2
Nucleic Acid [10] = assay: Concentration of compound required for cross linking 50% of pBR322 DNA, Na2S2O4; type: functional; summary of the method: as §3
Nucleic Acid [11] = assay: Compound was tested on efficacy of Cross-Linking of pBR322 DNA, acid at 1 uM; type: functional; summary of the method: as §4
Nucleic Acid [12] = assay: Concentration of compound required for cross linking 50% T-7 DNA, Acid; type: functional
Summary of the method: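 T-7 coliphage DNA (100 μM) with drug at 5–200 μM in citrate phosphate buffer, 10 mM Na+, pH 4.0, incubated aerobically 4 h. Diluted into 5 mM Tris/0.5 mM EDTA pH 8.0 with 100 nM Hoechst 33258; fluorescence (ex 355/em 460 nm) read before and after heat denaturation (95 °C, 5 min), ice chill and room-temperature renaturation. Cross-linked fraction computed against drug-free controls; ICL50 = drug concentration giving 50% cross-linked DNA.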

SMILES	K app (Nucleic Acid [1])	ICL50 (Nucleic Acid [2])	ICL50 (Nucleic Acid [3])	GI50 (Tumor Cell line)	Cross linking (Nucleic Acid [4])	ICL50 (Nucleic Acid [5])	ICL50 (Nucleic Acid [6])	ICL5 (Nucleic Acid [7])	Cross linking (Nucleic Acid [8])	Cross linking (Nucleic Acid [9])	ICL50 (Nucleic Acid [10])	inhibition (Nucleic Acid [11])	ICL50 (Nucleic Acid [12])
CO[C@@]12[C@H](COC(N)=O)C3=C(C(=O)C(C)=C(NCCCCNC4=C(C)C(=O)C5=C(C4=O)[C@@H](OC(N)=O)[C@@]4(OC)[C@H]6N[C@H]6CN54)C3=O)N1C[C@@H]1N[C@@H]12	50000 M⁻¹	Infinity	2.6 µM	69.2 µM	0.6%	3.8 µM	> 200 µM	20 µM	< 10%				
CO[C@@]12[C@H](COC(N)=O)C3=C(C(O)=C(C)/C(=N\CCCN(C)CCC/N=C4/C(=O)C5=C(C(O)=C4C)N4CC6NC6[C@]4(OC)[C@@H]5COC(N)=O)C3=O)N1C[C@@H]1N[C@@H]12 (some centres not stated)	80000 M⁻¹	150 µM	1.5 µM	2.51 µM			20 µM	10 µM		1.8%	0.5 µM	10%	
CO[C@@]12[C@H](COC(N)=O)C3=C(C(=O)C(C)=C(N)C3=O)N1C[C@@H]1N[C@@H]12 [MITOMYCIN]	17000 M⁻¹	Infinity	10 µM	0.832 µM				55 µM					> 200 µM
CO[C@@]12[C@H](COC(N)=O)C3=C(C(=O)C(C)=C(NCCCCCCCCCCCCNC4=C(C)C(=O)C5=C(C4=O)[C@@H](OC(N)=O)[C@@]4(OC)[C@H]6N[C@H]6CN54)C3=O)N1C[C@@H]1N[C@@H]12				4.47 µM					10%		1.7 µM		
